Data: article PMC5708124 (Nature microbiology, 2017)

Key:
[1] = test system: compound-exposed Pf GAMs in Anopheles stephensi mosquitoes; experiment: Membrane-feeding assay with A. stephensi mosquitoes; type: in vivo, Plasmodium falciparum
Summary of the method: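 Day-12 gametocytes were treated 3 days at 1x or 3x their late-stage IC50, with compound refreshed daily, then held 4 days without compound. Controls were 0.25% DMSO and methylene blue at 3x. Stage V cultures (50% Hct, 0.01–0.16% parasitemia) were membrane-fed for 30 min to A. stephensi, kept at 26°C and 78% RH. Midguts were dissected on day 7–8, stained with mercurochrome and oocysts counted blind. Prevalence is the percentage of mosquitoes with at least one oocyst.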

Dd2-B2 late rings = experiment: Hb endocytosis by Western blot; type: cell-based, Plasmodium falciparum; conditions: 5′ the IC50 for 5 h, normalized to DMSO control
Summary of the method: (§1)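 Sorbitol-synchronized parasites were exposed to test compound at 5x IC50 for 5 h, starting at the late ring stage. Lysates were blotted to nitrocellulose and probed overnight at 4°C with rabbit anti-human Hb (1:5,000) and anti-β-actin (1:2,000). Detection was by ECL. Hb band intensities were normalized to β-actin and compared with untreated controls. Repeated on 3–4 independent occasions.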

[2] = test system: PfMDR1^selY290F late rings; experiment: Hb endocytosis by Western blot; type: cell-based, Plasmodium falciparum; conditions: 5′ the IC50 for 5 h
Summary of the method: as §1

[3] = test system: NITD609-R^Dd2 clone #2 (PfATP4 mutant line); experiment: Imaging-based asexual blood stage high-throughput assay; type: cell-based, Plasmodium falciparum; conditions: read-out: ABS IC50, 72 h
Summary of the method: (§2)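 Sorbitol-synchronized parasites were seeded at 2% parasitemia and 0.3% Hct and exposed to test compound for 72 h at 37°C in 5% O₂/5% CO₂/90% N₂. Cells were then permeabilized with 0.01% Triton X-100, 0.001% saponin and 5 mM EDTA, and stained with 0.5 μg/mL DAPI for at least 6 h at room temperature in the dark. Confocal imaging used 405 nm excitation. Parasites were counted from spot size and intensity. Two independent cultures.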

[4] = test system: cultured P. berghei liver-stage parasites; conditions: cited from earlier work
[5] = test system: NF54^Pfs16 early-stage GAMs; experiment: Luciferase-based early-stage gametocyte inhibition assay; type: cell-based, Plasmodium falciparum; conditions: in words
Summary of the method: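 Gametocytes on day 1 of gametocytogenesis were set at 10% parasitemia and 0.5% Hct. They were kept in medium with 50 mM N-acetyl-D-glucosamine, refreshed daily. Compound was added at 0.4% DMSO final. Controls were DMSO (0% inhibition) and 5 μM puromycin (100% inhibition). After 72 h at 37°C in 5% O₂/5% CO₂/90% N₂, Steadylite was added, followed by 60 min lysis at room temperature and a luminescence read. Potency used serial dilutions up to 40 μM, three per log, on two independent occasions.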

[6] = test system: 3D7 (drug-sensitive) ABS parasites; experiment: Imaging-based asexual blood stage high-throughput assay; type: cell-based, Plasmodium falciparum; conditions: read-out: ABS IC50; drug-sensitive 3D7, 72 h
Summary of the method: as §2

[7] = test system: NF54^Pfs16 late-stage GAMs; experiment: Image-based late-stage gametocyte inhibition assay; type: cell-based, Plasmodium falciparum; conditions: in words
Summary of the method: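 Day-8 stage IV gametocytes were MACS-purified and set at 10% parasitemia and 0.1% Hct, with 0.4% DMSO final. They were incubated 72 h at 37°C in 5% O₂/5% CO₂/90% N₂, then stained overnight with MitoTracker Red CM-H₂XRos. Confocal imaging counted viable mature gametocytes per imaged area; 5 μM puromycin was the control. Screening used 2 μM in triplicate. Potency used serial dilutions up to 40 μM, three per log, on two independent occasions.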

[8] = test system: HEK293 human embryonic kidney cell line; experiment: HEK293 cytotoxicity; type: cell-based; conditions: at 40 μM, 72 h
Summary of the method: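 Cells were grown in DMEM with 10% fetal calf serum and seeded at 2,000 cells/well, then left overnight at 37°C in 5% CO₂ to adhere. Test compound was added as a serial dilution with a maximum of 40 μM, at 0.4% DMSO final, for 72 h. Medium was then replaced with serum-free DMEM containing 44 μM resazurin for 4–6 h. Fluorescence was read at 530/595 nm. Two biological replicates.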

[9] = test system: P. berghei ANKA MRA868 ABS parasites; experiment: 4-day Peters test; type: in vivo, P. berghei in CD-1 mice; conditions: 4 doses, 96 h post infection
Summary of the method: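 Female CD-1 mice (5 weeks old, 22–25 g; four per group) were infected intraperitoneally with 1x10⁶ parasites. The test compound was given intraperitoneally at 2, 24, 48 and 72 h after infection, in 20% DMSO in water. Controls were solvent only and DHA at 30 mg/kg. Parasitemia was read by microscopy at 96 h. Groups were randomized and blinded. The 100 mg/kg groups were tested once.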

[10] = test system: P. berghei ANKA MRA868 GAMs, Anopheles stephensi mosquitoes; experiment: In vivo transmission-blocking effect; set-up: species or system P. berghei in CD-1 mice; conditions: mice given two doses 12 h apart: 100 mg/kg GNF compounds, 30 mg/kg DHA
male GAM exflagellation = experiment: Male GAM exflagellation of GAM cultures used for membrane feeding; type: cell-based, Plasmodium falciparum; conditions: GAM cultures exposed at 3x late-stage IC50
[11] = test system: PfMDR1 mutant lines versus parental ABS parasites (Dd2-B2, FCB); experiment: Drug susceptibility profiling of HHQ-resistant lines in ABS parasites; type: cell-based, Plasmodium falciparum
Dd2-B2 parasites = experiment: Heme fractionation assay; type: cell-based, Plasmodium falciparum
[12] = test system: PfMDR1^selY290F parasites; experiment: Heme fractionation assay; type: cell-based, Plasmodium falciparum; conditions: PfMDR1^selY290F
Summary of the method: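 Early ring-stage, sorbitol-synchronized parasites were exposed to test compound at 0.1, 0.25, 0.5, 1 and 2x the ABS IC50. Heme species were fractionated and normalized to the number of cells analyzed, counted by flow cytometry of an aliquot. Significance was tested by two-tailed t-tests.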

[13] = test system: Dd2 (multidrug-resistant) ABS parasites; experiment: Imaging-based asexual blood stage high-throughput assay; type: cell-based, Plasmodium falciparum; conditions: read-out: ABS IC50; multidrug-resistant Dd2, 72 h
[14] = test system: Pf ABS parasites and GAMs; conditions: cited from earlier work
[15] = all exposure levels up to 2′ IC50, 32 h

CCOC(=O)C1=C(C)NC2=C(C(=O)CC(c3ccc(OC)c(OC)c3)C2)C1c1ccccc1Cl (centres unmarked) [GNF-Pf-5660]
reduction in oocyst density per infected mosquito midgut ([1]; GAMs pre-treated at 3x late-stage IC50): 95–99% | reduction in infection prevalence (percentage of infected mosquitoes) ([1]; GAMs pre-treated at 3x late-stage IC50, 3 days, then 4 days without compound): 97% | reduction of Hb levels within parasites (Dd2-B2 late rings): 32% | Hb levels within parasites [2]: unchanged | IC50 [3]: < 25 nM | activity against liver-stage parasites [4]: inactive | early-stage gametocytocidal activity [5]: potent | IC50 [6]: < 25 nM | late-stage gametocytocidal activity [7]: potent | inhibition of HEK293 cells [8]: no inhibition | reduction of parasitemia compared to vehicle-treated mice ([9]; 70 mg/kg intraperitoneal): 22% | reduction of parasitemia compared to vehicle-treated mice ([9]; 100 mg/kg intraperitoneal): 65% | reduction in oocyst burden [10]: 21% | reduction in the number of infected mosquitoes [10]: 25% | reduction in male GAM exflagellation rates (male GAM exflagellation): 98% | fold increase in IC50 compared to parental Dd2-B2 ([11]; GNF-Pf-5660-selected clone 2B6H1, PfMDR1 Y290F (AB 100%)): 248 fold | fold decrease in Hz levels compared with untreated controls (Dd2-B2 parasites; 0.1′ the IC50 value): 1.5 fold | fold reduction in Hz levels (Dd2-B2 parasites; 0.25′ to 2′ IC50): 2.3 fold | Hb concentration per parasite (Dd2-B2 parasites; [15]): unchanged | free heme concentration per parasite (Dd2-B2 parasites; [15]): unchanged | fold higher exposure levels than in Dd2-B2 giving similar profile of reduced Hz and total heme iron [12]: > 160 fold | IC50 [13]: < 25 nM

CC(=O)N1CCN(c2ccc(CN(C(=O)/C=C/c3ccc(C(C)(C)C)cc3)[C@@H](Cc3ccccc3)C(=O)N3CCN(Cc4ccc(C#N)cc4)CC3)cc2)CC1 [ACT-451840]
activity against Pf ABS parasites and GAMs [14]: low nanomolar | fold decreased susceptibility versus Dd2-B2 ([11]; PfMDR1^edF1072L): 16 fold | fold decreased susceptibility versus Dd2-B2 ([11]; PfMDR1^edS1075I): 5.5 fold | fold decreased susceptibility versus Dd2-B2 ([11]; PfMDR1^selY290F): 45 fold
